# Source: PubChem
# In the library only some 2.3% were active in any assay of this set; here they are far more common.
# TRPC4 potent = positive allosteric modulators of TRPC4, primary screen, cell-based, mouse TRPC4beta, HEK293 mu-opioid, Fluo-4 calcium; DAMGO EC20, Fluo-4 Ca2+ flux; hits give high values; B-score at 10 µM; hit rate 0.42% among 310,000;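 active = B-score of calcium response area above 5 SD of library B-scores, with initial fluorescence ratio within 5 SD of library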;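 also: B-score of integrated fluorescence ratio over time as area under calcium response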
# TRPC6 inh = mouse TRPC6 channel inhibitors, primary screen, cell-based, HEK293, membrane potential dye | ACh-evoked depolarization; hits give low values | B-score at 10 µM | hit rate 1.1% among 310,000 | AID 2553, 2010;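 active = B-score under library mean minus 3 SD, initial fluorescence not abnormally high, positive integrated signal ratio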;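 also: B-score derived from integrated fluorescence ratio over the kinetic read; more negative B-score means stronger inhibition of depolarization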
# Target sequence (Q61143 whole entry, looked up): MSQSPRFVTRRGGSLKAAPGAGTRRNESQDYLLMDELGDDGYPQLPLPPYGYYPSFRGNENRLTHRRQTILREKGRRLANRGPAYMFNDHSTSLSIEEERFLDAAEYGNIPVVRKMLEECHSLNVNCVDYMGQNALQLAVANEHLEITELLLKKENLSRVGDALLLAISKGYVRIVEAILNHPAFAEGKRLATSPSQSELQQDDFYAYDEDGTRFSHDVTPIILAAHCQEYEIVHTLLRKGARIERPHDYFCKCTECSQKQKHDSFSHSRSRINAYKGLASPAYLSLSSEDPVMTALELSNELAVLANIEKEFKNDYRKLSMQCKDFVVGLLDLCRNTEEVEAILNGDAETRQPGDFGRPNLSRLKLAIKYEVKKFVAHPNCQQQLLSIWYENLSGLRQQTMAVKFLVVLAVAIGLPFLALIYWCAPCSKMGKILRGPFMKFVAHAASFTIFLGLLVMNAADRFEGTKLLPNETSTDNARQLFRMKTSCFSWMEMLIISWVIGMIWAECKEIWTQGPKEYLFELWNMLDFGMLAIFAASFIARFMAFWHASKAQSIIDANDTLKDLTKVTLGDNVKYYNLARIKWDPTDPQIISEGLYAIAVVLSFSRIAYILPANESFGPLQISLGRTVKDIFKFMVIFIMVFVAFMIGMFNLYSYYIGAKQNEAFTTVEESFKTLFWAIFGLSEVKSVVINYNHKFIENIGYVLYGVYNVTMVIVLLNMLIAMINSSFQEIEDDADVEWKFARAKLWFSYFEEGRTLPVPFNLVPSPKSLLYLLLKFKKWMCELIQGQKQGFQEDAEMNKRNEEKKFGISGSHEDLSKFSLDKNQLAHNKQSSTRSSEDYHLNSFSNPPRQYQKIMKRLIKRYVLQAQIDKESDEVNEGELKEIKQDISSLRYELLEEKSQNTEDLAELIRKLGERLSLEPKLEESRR
# TRPC4 agonist = activators of mouse TRPC4 channel, primary screen, Fluo4 calcium, HEK293 TRPC4beta/mu-opioid cells; Short transient receptor potential channel 4 (Mus musculus), Q9QUQ5; Fluo4 calcium fluorescence; hits give high values; B-score at 10 µM; hit rate 0.49% among 310,000; AID 2237, 2010;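 active = B-score above 5 SD of library B-scores, and initial fluorescence ratio not above library mean plus 5 SD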;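 also: positive B-score marks a calcium rise read as TRPC4 activation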
#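 Incubation: 45 min room-temperature Fluo4 loading, 110 s read / System: HEK293 cells stably co-expressing mouse TRPC4beta and mu-opioid receptor / Signal: Fluo4 fluorescence, kinetic / Control set: buffer (low) and maximal DAMGO (high) / Measure: integrated baseline-normalised fluorescence ratio, converted to per-well B score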
# TRPC4 block = inhibitors of mouse TRPC4 channel, primary screen, Fluo4 calcium, HEK293 TRPC4beta/mu-opioid cells; Short transient receptor potential channel 4 (Mus musculus), Q9QUQ5; DAMGO-evoked Fluo4 calcium flux; hits give low values; B-score at 10 µM; hit rate 0.39% among 300,000; AID 2247, 2010;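 active = B-score over 3 SD under the library average, no early fluorescence shift, positive overall ratio signal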
#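 Assay system: Stable TRPC4beta/mu-opioid receptor HEK293 cells | Reagent: DAMGO in two steps, submaximal then maximal | Compound dosing: Single concentration per test compound | Signal: Fluo4 Ca2+ flux fluorescence | Evaluation: Per-well B score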
# TRPC6 activator = mouse TRPC6 channel activators, primary screen, cell-based, HEK293, membrane potential dye. Short transient receptor potential channel 6 (Mus musculus), Q61143. HEK293-TRPC6 membrane potential dye fluorescence; hits give high values. B-score at 10 µM. hit rate 0.13% among 310,000. AID 2550, 2010;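 active = B-score of the integrated fluorescence ratio above library mean plus 3 SD, and starting fluorescence ratio within library mean plus 5 SD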;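 also: higher score means more depolarization so channel activation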
# Active calls of the source: *; i = inactive.
SMILES,TRPC4 potent,TRPC6 inh,TRPC4 agonist,TRPC4 block,TRPC6 activator
CN1CCN(CCC(=O)Nc2ccccc2)CC1,i,i,i,i,i
O=C(Nc1nnc(SCCC2OCCO2)s1)C1CC(=O)N(c2ccc(F)cc2)C1 (stereo not given),i,i,i,i,i
CC1CCCN(CCCNC(=O)c2ccc3c(c2)N(Cc2ccccc2F)C(=O)c2ccccc2S3(=O)=O)C1 (stereo not given),i,i,114*,i,i
CC1CCN(Cc2c(O)ccc3c(=O)c(-c4nc5ccccc5s4)c(N)oc23)CC1,i,i,i,i,i
Cc1cccc(OCCCCCn2ccnc2)c1C,i,i,69*,i,i
O=C(/C=C/c1c(F)cccc1Cl)N1CCc2ccccc2C1,i,i,i,i,i
CCn1c(NCc2ccco2)nc2ccccc21,54*,i,i,i,i
CCCCCCCc1c(O)nc(SCCN(C)C)[nH]c1=O,10*,i,81*,i,i
COc1ccccc1N1CCN(C2CCCN(Cc3ccccc3OCCO)C2)CC1 (stereo not given),12*,i,i,i,i
CCOC(=O)c1sc2nc(CC(=O)OC)nc(NCc3ccc(F)cc3)c2c1C,i,i,98*,-9*,i
CCOc1ccc(NC(=O)CN2CCC(n3cnc4cc(F)ccc43)CC2)cc1,i,i,i,i,i
CCCCN(CCCC)/C(N)=N/c1nc(C)cc(C)n1,i,i,i,-7*,i
COCCSc1ccccc1C(=O)N1CCN(c2ccccc2)CC1,i,i,i,i,i
O=Cc1coc2c(ccc3ccccc32)c1=O,i,i,i,-5*,i
CC(=O)N1CCN(c2ccc(OC[C@H]3CO[C@](Cn4ccnc4)(c4ccc(Cl)cc4Cl)O3)cc2)CC1,i,i,52*,i,i
N/C(Cc1cccc2ccccc12)=N\OC(=O)c1cccs1,i,i,i,-6*,i
COc1c2c(cc3c1C(CC(O)Cc1ccccc1)N(C)CC3)OCO2 (stereo not given),i,i,96*,i,i
CCN1CCN(c2ccc(S(=O)(=O)N3CCCCC3)cc2NC(=O)COc2ccc(F)cc2Cl)CC1,12*,i,i,i,i
Clc1cc(Cl)cc(C2=NC(Cc3ccccc3)CO2)c1 (stereo not given),i,i,132*,i,i
CC(C)(C)n1cnc2cc(NCc3ccc(Br)cc3)ccc21,25*,i,i,i,i
O=C(NCCN1CCCCCC1)C1CCCN1S(=O)(=O)c1cccc2nsnc12 (stereo not given),i,i,i,i,i
Cc1ccccc1C(=O)NNC(=S)NC(=O)c1ccc(Cl)cc1Cl,i,i,249*,i,i
C(C#CCCCCCCCCC[n+]1ccccc1)#CCCCCCCCCC[n+]1ccccc1,i,i,84*,i,i
CC1CC(C)CN(C2CCCCC2NS(=O)(=O)c2ccc(Cl)cc2)C1 (stereo not given),i,i,i,i,i
CCN(CC)S(=O)(=O)c1ccc(N2CCCC2)c(NC(=O)Cc2cc(OC)c(OC)c(OC)c2)c1,i,i,i,i,i
SMILES,TRPC4 potent,TRPC6 inh,TRPC4 agonist,TRPC4 block,TRPC6 activator
COCc1ccc(CN2CCCC(CO)(Cc3ccccc3C)C2)o1 (stereo not given),i,i,i,i,i
NCCNc1ccc([N+](=O)[O-])c(NC2CC2)c1,16*,i,i,i,i
O=C(COC(=O)c1ncc(Cl)c(Cl)c1Cl)NCCc1ccccc1,i,i,i,i,i
O=C(c1ccc2c3c(cccc13)CC2)C1CCCN(Cc2cccnc2)C1 (stereo not given),i,i,81*,i,i
CCOC(=O)C1(Cc2ccccc2C)CCCN(Cc2ccc(NC(C)=O)cc2)C1 (stereo not given),i,i,i,-9*,i
COC(=O)c1c(NC(=O)Cc2ccc(OC)c(S(=O)(=O)N3CCOCC3)c2)sc(C)c1C,i,i,i,i,i
Cc1onc(-c2ccccc2)c1C(=O)Nc1nnc(C(C)(C)C)s1,i,i,i,i,i
COc1cc(C(=O)NCC(c2cccs2)N(C)C)cc(Cl)c1OC(C)C (stereo not given),i,i,63*,i,i
CC[C@@H](C(=O)[C@@H](C)[C@@H](O)[C@H](C)CCc1ccc(C)c(O)c1C(=O)O)[C@H]1O[C@](CC)([C@H]2CC[C@](O)(CC)[C@H](C)O2)C[C@@H]1C,i,i,160*,i,i
O=C(COc1ccccc1)NNC(=S)NC(=O)c1ccccc1,i,i,46*,i,i
CN(CCNC(=O)c1ccc(/C=N/O)nc1)Cc1ccccc1,22*,i,i,i,i
O=C(NC1CC1)C1=C[C@H](c2csc3ccccc23)C[C@H](OCc2ccc(CO)cc2)O1,i,i,113*,i,i
COc1ccc(C(=O)NCCS(=O)(=O)N(C)C2CCCCC2)cc1,i,i,i,i,i
CCN(CCCc1ccccc1)CCCc1ccccc1,i,i,i,i,i
COc1ccc(-n2c3c(cc(C(=O)NCc4ccco4)c2=O)C(=O)CC(C)(C)C3)cc1,i,i,i,-7*,i
CN(CC(=O)Nc1ccccc1Br)C(=O)CNC(=O)Cc1cccc2ccccc12,i,i,i,i,i
CCOC(=O)C1=C(Cc2ccc(C)cc2)C(=O)c2ccccc2C1=O,i,i,i,i,13*
O=C(NCCc1ccccc1)c1cnc2ccccc2n1,16*,i,i,i,i
CCC(O)(c1ccc(OC)cc1)C(CN1CCOCC1)c1ccccc1 (stereo not given),i,i,i,-6*,i
COC(=O)Cc1c(C)c2ccc(O)c(CNCc3ccc(OC)c(OC)c3)c2oc1=O,i,i,i,i,i
CN(CC(=O)Nc1ccccc1Br)C(=O)C1CCN(C(=O)c2ccc(Cl)cc2)CC1,i,i,i,i,i
O=C(c1ccc(Br)o1)N1CCN(CCc2ccncc2)CC1,i,i,i,i,i
CCC(=O)c1ccc(OCC(=O)OCC(=O)NCCC2=CCCCC2)cc1,i,i,i,i,i
